{"source": "ChEMBL document CHEMBL1926550", "about": "“Synthesis and antibacterial activity of naphthyridone derivatives containing mono/difluoro-methyloxime pyrrolidine scaffolds” (2012)"}
{"test_system": "Staphylococcus epidermidis", "assay": "Antibacterial activity against methicillin-sensitive Staphylococcus epidermidis 10-2 after 18 hrs by two fold serial dilution method", "format": "functional", "details": "10-2, 18 h", "summary_of_the_method": "(§1)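 Agar two-fold serial dilution in melted Mueller-Hinton agar, final concentrations 128 down to 0.008 μg/mL. Plates inoculated with 10⁴ cfu and incubated at 35 °C for 18 h. MIC taken as the lowest concentration giving no visible growth on the plate.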", "units": {"MIC": "µg/mL"}}
{"compound": "CO/N=C1\\CN(c2nc3c(cc2F)c(=O)c(C(=O)O)cn3C2CC2)CC1CN", "note": "(configuration not stated) [GEMIFLOXACIN]", "MIC": 16}
{"test_system": "Staphylococcus epidermidis", "assay": "Antibacterial activity against methicillin-resistant Staphylococcus epidermidis 10-4 infected KM mouse systemic infection model assessed as decrease in mouse mortality administered orally twice after 1 and 4 hrs post infection measured up to 7 days", "format": "functional", "details": "10-4, po", "summary_of_the_method": "(§2)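 Strains grown on MH agar at 35 °C for 18 h, suspended in gastric mucin. Male KM mice (19–21 g), groups of 10, infected intraperitoneally with 0.5 mL at 5–10× MLD. Four oral dose levels per drug at 1 and 4 h post infection. Mortality followed 7 days; ED50 with 95% confidence limits by Bliss method.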", "units": {"ED50": "mg/kg"}}
{"compound": "CO/N=C1\\CN(c2nc3c(cc2F)c(=O)c(C(=O)O)cn3C2CC2)CC1CN", "note": "(configuration not stated) [GEMIFLOXACIN]", "ED50": 24}
{"test_system": "Pseudomonas aeruginosa", "assay": "Antibacterial activity against Pseudomonas aeruginosa 10-1 after 18 hrs by two fold serial dilution method", "format": "functional", "details": "10-1, 18 h", "summary_of_the_method": "as §1", "units": {"MIC": "µg/mL"}}
{"compound": "CO/N=C1\\CN(c2nc3c(cc2F)c(=O)c(C(=O)O)cn3C2CC2)CC1CN", "note": "(configuration not stated) [GEMIFLOXACIN]", "MIC": 0.25}
{"test_system": "Staphylococcus epidermidis", "assay": "Antibacterial activity against methicillin-resistant Staphylococcus epidermidis 10-4 after 18 hrs by two fold serial dilution method", "format": "functional", "details": "10-4, 18 h", "summary_of_the_method": "(§3)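 Agar two-fold serial dilution in melted Mueller-Hinton agar, 128 to 0.008 μg/mL. Plates inoculated with 10⁴ cfu, incubated 35 °C for 18 h. MIC taken as lowest concentration giving no visible growth on the plate.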", "units": {"MIC": "µg/mL"}}
{"compound": "CO/N=C1\\CN(c2nc3c(cc2F)c(=O)c(C(=O)O)cn3C2CC2)CC1CN", "note": "(configuration not stated) [GEMIFLOXACIN]", "MIC": 4}
{"test_system": "Klebsiella pneumoniae", "assay": "Antibacterial activity against Klebsiella pneumoniae 09-2 after 18 hrs by two fold serial dilution method", "format": "functional", "details": "09-2, 18 h", "summary_of_the_method": "as §1", "units": {"MIC": "µg/mL"}}
{"compound": "CO/N=C1\\CN(c2nc3c(cc2F)c(=O)c(C(=O)O)cn3C2CC2)CC1CN", "note": "(configuration not stated) [GEMIFLOXACIN]", "MIC": 16}
{"test_system": "Enterococcus faecium", "assay": "Antibacterial activity against Enterococcus faecium 09-5 after 18 hrs by two fold serial dilution method", "format": "functional", "details": "09-5, 18 h", "summary_of_the_method": "as §1", "units": {"MIC": "µg/mL"}}
{"compound": "CO/N=C1\\CN(c2nc3c(cc2F)c(=O)c(C(=O)O)cn3C2CC2)CC1CN", "note": "(configuration not stated) [GEMIFLOXACIN]", "MIC": 16}
{"test_system": "Escherichia coli", "assay": "Antibacterial activity against Escherichia coli 10-2 infected KM mouse systemic infection model assessed as decrease in mouse mortality administered orally twice after 1 and 4 hrs post infection measured up to 7 days", "format": "functional", "details": "10-2, po", "summary_of_the_method": "as §2", "units": {"ED50": "mg/kg"}}
{"compound": "CO/N=C1\\CN(c2nc3c(cc2F)c(=O)c(C(=O)O)cn3C2CC2)CC1CN", "note": "(configuration not stated) [GEMIFLOXACIN]", "ED50": 6.86}
{"test_system": "Klebsiella pneumoniae", "assay": "Antibacterial activity against Klebsiella pneumoniae 10-3 infected KM mouse systemic infection model assessed as decrease in mouse mortality administered orally twice after 1 and 4 hrs post infection measured up to 7 days", "format": "functional", "details": "10-3, po", "summary_of_the_method": "as §2", "units": {"ED50": "mg/kg"}}
{"compound": "CO/N=C1\\CN(c2nc3c(cc2F)c(=O)c(C(=O)O)cn3C2CC2)CC1CN", "note": "(configuration not stated) [GEMIFLOXACIN]", "ED50": 108}
{"test_system": "Escherichia coli", "assay": "Antibacterial activity against Escherichia coli 10-1 after 18 hrs by two fold serial dilution method", "format": "functional", "details": "10-1, 18 h", "summary_of_the_method": "as §1", "units": {"MIC": "µg/mL"}}
{"compound": "CO/N=C1\\CN(c2nc3c(cc2F)c(=O)c(C(=O)O)cn3C2CC2)CC1CN", "note": "(configuration not stated) [GEMIFLOXACIN]", "MIC": 16}
{"test_system": "Staphylococcus aureus", "assay": "Antibacterial activity against methicillin-sensitive Staphylococcus aureus 10-5 after 18 hrs by two fold serial dilution method", "format": "functional", "details": "10-5, 18 h", "summary_of_the_method": "as §1", "units": {"MIC": "µg/mL"}}
{"compound": "CO/N=C1\\CN(c2nc3c(cc2F)c(=O)c(C(=O)O)cn3C2CC2)CC1CN", "note": "(configuration not stated) [GEMIFLOXACIN]", "MIC": 0.5}
{"test_system": "Escherichia coli", "assay": "Antibacterial activity against Escherichia coli 10-3 after 18 hrs by two fold serial dilution method", "format": "functional", "details": "10-3, 18 h", "summary_of_the_method": "as §1", "units": {"MIC": "µg/mL"}}
{"compound": "CO/N=C1\\CN(c2nc3c(cc2F)c(=O)c(C(=O)O)cn3C2CC2)CC1CN", "note": "(configuration not stated) [GEMIFLOXACIN]", "MIC": 4}
{"test_system": "Enterococcus faecium", "assay": "Antibacterial activity against Enterococcus faecium 09-6 after 18 hrs by two fold serial dilution method", "format": "functional", "details": "09-6, 18 h", "summary_of_the_method": "as §1", "units": {"MIC": "µg/mL"}}
{"compound": "CO/N=C1\\CN(c2nc3c(cc2F)c(=O)c(C(=O)O)cn3C2CC2)CC1CN", "note": "(configuration not stated) [GEMIFLOXACIN]", "MIC": 0.03}
{"test_system": "Enterococcus faecium", "assay": "Antibacterial activity against Enterococcus faecium 09-4 after 18 hrs by two fold serial dilution method", "format": "functional", "details": "09-4, 18 h", "summary_of_the_method": "as §1", "units": {"MIC": "µg/mL"}}
{"compound": "CO/N=C1\\CN(c2nc3c(cc2F)c(=O)c(C(=O)O)cn3C2CC2)CC1CN", "note": "(configuration not stated) [GEMIFLOXACIN]", "MIC": 0.03}
{"test_system": "Staphylococcus epidermidis", "assay": "Antibacterial activity against methicillin-resistant Staphylococcus epidermidis 10-1 after 18 hrs by two fold serial dilution method", "format": "functional", "details": "10-1, 18 h", "summary_of_the_method": "as §3", "units": {"MIC": "µg/mL"}}
{"compound": "CO/N=C1\\CN(c2nc3c(cc2F)c(=O)c(C(=O)O)cn3C2CC2)CC1CN", "note": "(configuration not stated) [GEMIFLOXACIN]", "MIC": 0.25}
{"test_system": "Escherichia coli", "assay": "Antibacterial activity against Escherichia coli 09-2 after 18 hrs by two fold serial dilution method", "format": "functional", "details": "09-2, 18 h", "summary_of_the_method": "as §1", "units": {"MIC": "µg/mL"}}
{"compound": "CO/N=C1\\CN(c2nc3c(cc2F)c(=O)c(C(=O)O)cn3C2CC2)CC1CN", "note": "(configuration not stated) [GEMIFLOXACIN]", "MIC": 32}
{"test_system": "Escherichia coli", "assay": "Antibacterial activity against Escherichia coli 10-2 after 18 hrs by two fold serial dilution method", "format": "functional", "details": "10-2, 18 h", "summary_of_the_method": "as §1", "units": {"MIC": "µg/mL"}}
{"compound": "CO/N=C1\\CN(c2nc3c(cc2F)c(=O)c(C(=O)O)cn3C2CC2)CC1CN", "note": "(configuration not stated) [GEMIFLOXACIN]", "MIC": 0.25}
{"test_system": "Staphylococcus aureus", "assay": "Antibacterial activity against methicillin-resistant Staphylococcus aureus 10-3 after 18 hrs by two fold serial dilution method", "format": "functional", "details": "10-3, 18 h", "summary_of_the_method": "as §3", "units": {"MIC": "µg/mL"}}
{"compound": "CO/N=C1\\CN(c2nc3c(cc2F)c(=O)c(C(=O)O)cn3C2CC2)CC1CN", "note": "(configuration not stated) [GEMIFLOXACIN]", "MIC": 16}
{"test_system": "Staphylococcus aureus", "assay": "Antibacterial activity against methicillin-sensitive Staphylococcus aureus 10-2 after 18 hrs by two fold serial dilution method", "format": "functional", "details": "10-2, 18 h", "summary_of_the_method": "as §1", "units": {"MIC": "µg/mL"}}
{"compound": "CO/N=C1\\CN(c2nc3c(cc2F)c(=O)c(C(=O)O)cn3C2CC2)CC1CN", "note": "(configuration not stated) [GEMIFLOXACIN]", "MIC": 2}
{"test_system": "Pseudomonas aeruginosa", "assay": "Antibacterial activity against Pseudomonas aeruginosa ATCC 27853 after 18 hrs by two fold serial dilution method", "format": "functional", "details": "ATCC 27853, 18 h", "summary_of_the_method": "as §1", "units": {"MIC": "µg/mL"}}
{"compound": "CO/N=C1\\CN(c2nc3c(cc2F)c(=O)c(C(=O)O)cn3C2CC2)CC1CN", "note": "(configuration not stated) [GEMIFLOXACIN]", "MIC": 0.5}
{"test_system": "Pseudomonas aeruginosa", "assay": "Antibacterial activity against Pseudomonas aeruginosa 10-2 after 18 hrs by two fold serial dilution method", "format": "functional", "details": "10-2, 18 h", "summary_of_the_method": "as §1", "units": {"MIC": "µg/mL"}}
{"compound": "CO/N=C1\\CN(c2nc3c(cc2F)c(=O)c(C(=O)O)cn3C2CC2)CC1CN", "note": "(configuration not stated) [GEMIFLOXACIN]", "MIC": 16}
{"test_system": "Streptococcus pneumoniae", "assay": "Antibacterial activity against Streptococcus pneumoniae 10-1 after 18 hrs by two fold serial dilution method", "format": "functional", "details": "10-1, 18 h", "summary_of_the_method": "as §1", "units": {"MIC": "µg/mL"}}
{"compound": "CO/N=C1\\CN(c2nc3c(cc2F)c(=O)c(C(=O)O)cn3C2CC2)CC1CN", "note": "(configuration not stated) [GEMIFLOXACIN]", "MIC": 0.015}
{"test_system": "Enterococcus faecalis", "assay": "Antibacterial activity against Enterococcus faecalis 09-1 after 18 hrs by two fold serial dilution method", "format": "functional", "details": "09-1, 18 h", "summary_of_the_method": "as §1", "units": {"MIC": "µg/mL"}}
{"compound": "CO/N=C1\\CN(c2nc3c(cc2F)c(=O)c(C(=O)O)cn3C2CC2)CC1CN", "note": "(configuration not stated) [GEMIFLOXACIN]", "MIC": 2}
